Test results as given in ChEMBL document CHEMBL3576825, “Antineoplastic agents. 600. From the South Pacific Ocean to the silstatins” (J Nat Prod, 2015).

Legend:
NCI-H460 = test: Cytotoxicity against human NCI-H460 cells after 48 hrs by sulforhodamine B assay; format: functional; conditions: NCI-H460, 48 h
Summary of the method: (§1)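 NCI standard SRB protocol. Cells were seeded in 5% FBS/RPMI-1640 and incubated 24 h, then given serial dilutions of compound for 48 h. Plates were fixed with trichloroacetic acid, stained with sulforhodamine B and read by microplate reader. GI50, the concentration giving a 50% reduction in net protein increase, was calculated from optical density data.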

MCF7 = test: Cytotoxicity against human MCF7 cells after 48 hrs by sulforhodamine B assay; format: functional; conditions: MCF7, 48 h; summary of the method: as §1
[1] = Cytotoxicity against human KM20L2 cells after 48 hrs by sulforhodamine B assay; format: functional; conditions: KM-20L2, 48 h; summary of the method: as §1
SF-268 = test: Cytotoxicity against human SF268 cells after 48 hrs by sulforhodamine B assay; format: functional; conditions: SF-268, 48 h; summary of the method: as §1
DU-145 = test: Cytotoxicity against human DU145 cells after 48 hrs by sulforhodamine B assay; format: functional; conditions: DU-145, 48 h; summary of the method: as §1
[2] = Cytotoxicity against human BxPC3 cells after 48 hrs by sulforhodamine B assay; format: functional; conditions: BXPC-3, 48 h; summary of the method: as §1
[3] = Cytotoxicity against human MCF10A cells after 48 hrs by sulforhodamine B assay; format: cell-based, MCF-10A
[4] = Cytotoxicity against human CRL2221 cells after 48 hrs by sulforhodamine B assay; format: cell-based

Structure (SMILES) | GI50 (NCI-H460) [nM] | GI50 (MCF7) [nM] | GI50 [1] [nM] | GI50 (SF-268) [nM] | GI50 (DU-145) [nM] | GI50 [2] [nM] | GI50 at 48 h [3] [nM] | GI50 at 48 h [4] [nM]
CC[C@H](C)[C@H]1OC(=O)[C@H](C(C)C)NC(=O)[C@H](C)OC(=O)[C@@H](C(C)C)NC(=O)[C@@H]([C@@H](C)CC)OC(=O)[C@H](C(C)C)NC(=O)[C@H](C)OC(=O)[C@@H](C(C)C)NC(=O)[C@@H](CC(C)C)OC(=O)[C@H](C(C)C)NC(=O)[C@H](C)OC(=O)[C@@H](C(C)C)NC1=O | 0.39 | 0.27 | 0.23 | 1.6 | 0.75 | 0.29 |  | 
CC(C)C[C@H]1OC(=O)[C@H](C(C)C)NC(=O)[C@H](C)OC(=O)[C@@H](C(C)C)NC(=O)[C@@H](CC(C)C)OC(=O)[C@H](C(C)C)NC(=O)[C@H](C)OC(=O)[C@@H](C(C)C)NC(=O)[C@@H](CC(C)C)OC(=O)[C@H](C(C)C)NC(=O)[C@H](C)OC(=O)[C@@H](C(C)C)NC1=O | 0.61 | 0.095 | 0.14 | 0.18 | 0.36 | 0.69 |  | 
CC(C)C[C@H]1OC(=O)[C@H](Cc2ccc(OC(C)(C)C)cc2)NC(=O)[C@H](C)OC(=O)[C@@H](C(C)C)NC(=O)[C@@H](CC(C)C)OC(=O)[C@H](C(C)C)NC(=O)[C@H](C)OC(=O)[C@@H](C(C)C)NC(=O)[C@@H](CC(C)C)OC(=O)[C@H](C(C)C)NC(=O)[C@H](C)OC(=O)[C@@H](C(C)C)NC1=O | 23 | 3.3 | 3.8 | 2 | 8.6 | 24 |  | 
CC(C)C[C@H]1OC(=O)[C@H](C(C)C)NC(=O)[C@H](C)OC(=O)[C@@H](C(C)C)NC(=O)[C@@H](CC(C)C)OC(=O)[C@H]([C@@H](C)O)NC(=O)[C@H](C)OC(=O)[C@@H](C(C)C)NC(=O)[C@@H](CC(C)C)OC(=O)[C@H](C(C)C)NC(=O)[C@H](C)OC(=O)[C@@H](C(C)C)NC1=O | 2.8 | 1.9 | 2.9 | 2.7 | 5.2 | 3.5 |  | 
CC(C)C[C@H]1OC(=O)[C@H](Cc2ccc(O)cc2)NC(=O)[C@H](C)OC(=O)[C@@H](C(C)C)NC(=O)[C@@H](CC(C)C)OC(=O)[C@H](C(C)C)NC(=O)[C@H](C)OC(=O)[C@@H](C(C)C)NC(=O)[C@@H](CC(C)C)OC(=O)[C@H](C(C)C)NC(=O)[C@H](C)OC(=O)[C@@H](C(C)C)NC1=O | 3 | 1.3 | 0.9 | 3.3 | 4.2 | 4.1 |  | 
CC(C)[C@@H]1NC(=O)[C@H](C)OC(=O)[C@@H](C(C)C)NC(=O)[C@@H](CC2CCCCC2)OC(=O)[C@H](C(C)C)NC(=O)[C@H](C)OC(=O)[C@@H](C(C)C)NC(=O)[C@@H](CC2CCCCC2)OC(=O)[C@H](C(C)C)NC(=O)[C@H](C)OC(=O)[C@@H](C(C)C)NC(=O)[C@@H](CC2CCCCC2)OC1=O | 314 | 141 | 141 | 63.6 | 173 | 392 |  | 
CC(C)[C@@H]1NC(=O)[C@H](C)OC(=O)[C@@H](C(C)C)NC(=O)[C@@H](CC2CCCCC2)OC(=O)[C@H]([C@@H](C)OC(C)(C)C)NC(=O)[C@H](C)OC(=O)[C@@H](C(C)C)NC(=O)[C@@H](CC2CCCCC2)OC(=O)[C@H](C(C)C)NC(=O)[C@H](C)OC(=O)[C@@H](C(C)C)NC(=O)[C@@H](CC2CCCCC2)OC1=O | 240 | 56.3 | 60 | 56.3 | 90 | 135 |  | 
CC(C)[C@@H]1NC(=O)[C@H](C)OC(=O)[C@@H](C(C)C)NC(=O)[C@@H](CC2CCCCC2)OC(=O)[C@H](C(C)C)NC(=O)[C@H](C)OC(=O)[C@@H](C(C)C)NC(=O)[C@@H](CC2CCCCC2)OC(=O)[C@H](Cc2ccc(OC(C)(C)C)cc2)NC(=O)[C@H](C)OC(=O)[C@@H](C(C)C)NC(=O)[C@@H](CC2CCCCC2)OC1=O | > 717 | > 717 | > 717 | > 717 | > 717 | > 717 |  | 
CC(C)[C@@H]1NC(=O)[C@H](C)OC(=O)[C@@H](C(C)C)NC(=O)[C@@H](CC2CCCCC2)OC(=O)[C@H]([C@@H](C)O)NC(=O)[C@H](C)OC(=O)[C@@H](C(C)C)NC(=O)[C@@H](CC2CCCCC2)OC(=O)[C@H](C(C)C)NC(=O)[C@H](C)OC(=O)[C@@H](C(C)C)NC(=O)[C@@H](CC2CCCCC2)OC1=O | 16 | 2.4 | 3.4 | 3.4 | 3.9 | 24 |  | 
CC(C)[C@@H]1NC(=O)[C@H](C)OC(=O)[C@@H](C(C)C)NC(=O)[C@@H](CC2CCCCC2)OC(=O)[C@H](C(C)C)NC(=O)[C@H](C)OC(=O)[C@@H](C(C)C)NC(=O)[C@@H](CC2CCCCC2)OC(=O)[C@H](Cc2ccc(O)cc2)NC(=O)[C@H](C)OC(=O)[C@@H](C(C)C)NC(=O)[C@@H](CC2CCCCC2)OC1=O | 239 | 89.7 | 67.3 | 37.4 | 164 | 396 |  | 
CC(C)C[C@H]1OC(=O)[C@H](C(C)C)NC(=O)[C@H](C)OC(=O)[C@@H](C(C)C)NC(=O)[C@@H](CC2CCCCC2)OC(=O)[C@H]([C@@H](C)OC(C)(C)C)NC(=O)[C@H](C)OC(=O)[C@@H](C(C)C)NC(=O)[C@@H](CC(C)C)OC(=O)[C@H](C(C)C)NC(=O)[C@H](C)OC(=O)[C@@H](C(C)C)NC1=O | 7.2 | 0.79 | 1.9 | 3.2 | 5.6 | 18 |  | 
CC(C)C[C@H]1OC(=O)[C@H](C(C)C)NC(=O)[C@H](C)OC(=O)[C@@H](C(C)C)NC(=O)[C@@H](CC(C)C)OC(=O)[C@H](C(C)C)NC(=O)[C@H](C)OC(=O)[C@@H](C(C)C)NC(=O)[C@@H](CC2CCCCC2)OC(=O)[C@H](Cc2ccc(OC(C)(C)C)cc2)NC(=O)[C@H](C)OC(=O)[C@@H](C(C)C)NC1=O | 91 | 24 | 40 | 46 | 30 | 68 |  | 
CC(C)C[C@H]1OC(=O)[C@H](C(C)C)NC(=O)[C@H](C)OC(=O)[C@@H](C(C)C)NC(=O)[C@@H](CC2CCCCC2)OC(=O)[C@H]([C@@H](C)O)NC(=O)[C@H](C)OC(=O)[C@@H](C(C)C)NC(=O)[C@@H](CC(C)C)OC(=O)[C@H](C(C)C)NC(=O)[C@H](C)OC(=O)[C@@H](C(C)C)NC1=O | 3.3 | 1.5 | 1.7 | 2.6 | 2.5 | 3.2 | 3.35 | 3.35
CC(C)C[C@H]1OC(=O)[C@H](C(C)C)NC(=O)[C@H](C)OC(=O)[C@@H](C(C)C)NC(=O)[C@@H](CC(C)C)OC(=O)[C@H](C(C)C)NC(=O)[C@H](C)OC(=O)[C@@H](C(C)C)NC(=O)[C@@H](CC2CCCCC2)OC(=O)[C@H](Cc2ccc(O)cc2)NC(=O)[C@H](C)OC(=O)[C@@H](C(C)C)NC1=O | 3.2 | 0.88 | 1.7 | 2.4 | 4.3 | 4.8 |  | 
CC(C)C[C@H]1OC(=O)[C@H](C(C)C)NC(=O)[C@H](C)OC(=O)[C@@H](C(C)C)NC(=O)[C@@H](CC2CCCCC2)OC(=O)[C@H]([C@@H](C)OC(=O)CCCN(C)C(=O)OCc2ccc(O[C@@H]3O[C@H](C(=O)O)[C@@H](O)[C@H](O)[C@H]3O)c([N+](=O)[O-])c2)NC(=O)[C@H](C)OC(=O)[C@@H](C(C)C)NC(=O)[C@@H](CC(C)C)OC(=O)[C@H](C(C)C)NC(=O)[C@H](C)OC(=O)[C@@H](C(C)C)NC1=O | 42 | 18.6 | 24 | 30 | 78.1 | 120 | 150 | 30
CC[C@H](C)[C@H]1OC(=O)[C@H](C(C)C)NC(=O)[C@H](C)OC(=O)[C@@H](C(C)C)NC(=O)[C@@H]([C@@H](C)CC)OC(=O)[C@H](C(C)C)NC(=O)[C@H](C)OC(=O)[C@@H](C(C)C)NC(=O)[C@@H]([C@@H](C)CC)OC(=O)[C@H](C(C)C)NC(=O)[C@H](C)OC(=O)[C@@H](C(C)C)NC1=O [BACILLISTATIN 1] | 1.2 | 0.53 | 0.75 | 0.39 | 1.3 | 0.82 |  | 
